Assay results taken from ChEMBL document CHEMBL3399922, “3-Oxoisoxazole-2(3H)-carboxamides and isoxazol-3-yl carbamates: Resistance-breaking acetylcholinesterase inhibitors targeting the malaria mosquito, Anopheles gambiae” (Bioorg Med Chem, 2015).
Converted amounts (≈) assume the structure as drawn.

Columns and labels:
[1] = system: Anopheles gambiae; assay: Tarsal contact toxicity in Anopheles gambiae G3 (MRA-112) assessed as mortality measured at 24 hrs by filter paper assay; format: functional
Summary of the method: (§1)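 Non-blood-fed adult females, 3–5 days old, followed a modified 2006 WHO tube assay. Filter papers (15 × 12 cm) were treated with ethanolic carbamate and dried overnight. Mosquitoes were exposed 1 h, then given 10% sugar water, at 24 ± 1 °C and 75% RH; mortality was read at 24 h. G3 used 20-25/batch in triplicate and Akron 10-15 in duplicate. LC50 was from probit analysis of typically 5-8 concentrations.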

[2] = system: Anopheles gambiae; assay: Tarsal contact toxicity in Anopheles gambiae Akron (MRA-913) assessed as mortality measured at 24 hrs by filter paper assay; format: functional; summary of the method: as §1
[3] = Inhibition of recombinant wild-type Anopheles gambiae AChE compound incubated for up to 6 min at approximately 1 min interval; parameters: unit not given here
Summary of the method: (§2)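 Recombinant AgAChE enzymes were incubated with typically five inhibitor concentrations plus an inhibitor-free control. Residual activity v/v0 was read by Ellman assay against a time-matched control, at 23 ± 1°C, pH 7.7, 0.1% (v/v) DMSO. kobs is the slope of ln(v/v0) vs time, from at least two experiments. ki is the slope of kobs vs [I] in the linear, non-saturating range. Duplicate wells.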

[4] = Inhibition of recombinant Anopheles gambiae AChE G119S mutant compound incubated for up to 60 mins at approximately 10 mins interval; parameters: unit not given here; summary of the method: as §2
[5] = target: Acetylcholinesterase (Homo sapiens, UniProt P22303); assay: Inhibition of recombinant human AChE; parameters: unit not given here
Sequence of Acetylcholinesterase (P22303 whole entry): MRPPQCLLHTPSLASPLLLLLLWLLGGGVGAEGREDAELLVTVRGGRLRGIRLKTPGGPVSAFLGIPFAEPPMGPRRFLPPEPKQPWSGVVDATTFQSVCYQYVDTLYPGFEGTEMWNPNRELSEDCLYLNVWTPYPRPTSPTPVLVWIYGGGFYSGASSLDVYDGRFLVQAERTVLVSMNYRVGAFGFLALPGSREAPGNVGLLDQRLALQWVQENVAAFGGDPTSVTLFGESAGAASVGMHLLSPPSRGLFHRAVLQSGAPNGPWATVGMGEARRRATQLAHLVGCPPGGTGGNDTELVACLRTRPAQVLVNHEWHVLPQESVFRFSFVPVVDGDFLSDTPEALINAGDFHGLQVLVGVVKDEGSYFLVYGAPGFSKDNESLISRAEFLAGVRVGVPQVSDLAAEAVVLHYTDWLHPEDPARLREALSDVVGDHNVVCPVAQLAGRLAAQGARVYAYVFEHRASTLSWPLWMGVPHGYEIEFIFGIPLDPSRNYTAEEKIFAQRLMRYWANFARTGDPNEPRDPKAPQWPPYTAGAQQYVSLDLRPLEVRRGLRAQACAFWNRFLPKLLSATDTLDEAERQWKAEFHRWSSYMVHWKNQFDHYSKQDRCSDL

[6] = system: Anopheles gambiae; assay: Tarsal contact toxicity in Anopheles gambiae G3 (MRA-112) assessed as mortality measured at 1000 ug/mL at 24 hrs by filter paper assay; format: functional; summary of the method: as §1
[7] = system: Anopheles gambiae; assay: Tarsal contact toxicity in Anopheles gambiae Akron (MRA-913) assessed as mortality measured at 1000 ug/mL at 24 hrs by filter paper assay; format: functional; summary of the method: as §1
[8] = system: Anopheles gambiae; assay: Tarsal contact toxicity in Anopheles gambiae Akron (MRA-913) assessed as mortality measured at 200 ug/mL at 24 hrs by filter paper assay; format: functional; summary of the method: as §1

SMILES | LC50 [1] [µg/mL] | LC50 [2] [µg/mL] | mortality at 1000 µg/mL [6] [%] | further results
CCCC(C)c1cc(OC(=O)N(C)C)no1 (stereo not drawn) | 234 (≈ 1030 µM) | 296 (≈ 1310 µM) |  | Ki [3]: 416; Ki [4]: 30.6; Ki [5]: 50.9
CC(C)CCc1cc(OC(=O)N(C)C)no1 | 415 (≈ 1830 µM) | 429 (≈ 1900 µM) |  | 
CNC(=O)O/N=C/C(C)(C)SC [ALDICARB] | 70 (≈ 368 µM) | 32 (≈ 168 µM) |  | 
CN(C)C(=O)n1oc(C2CCC2)cc1=O | 79 (≈ 376 µM) | 74 (≈ 352 µM) |  | 
CN(C)C(=O)Oc1cc(CCC2CCCC2)on1 | 674 (≈ 2670 µM) |  |  | Ki [3]: 0.6; Ki [4]: 0.12; Ki [5]: 13.1
CN(C)C(=O)n1oc(CCC2CCCC2)cc1=O |  |  | 0 | 
CCC(C)Cc1cc(OC(=O)N(C)C)no1 (stereo not drawn) |  |  | 30 | 
CC(C)CCc1cc(=O)n(C(=O)N(C)C)o1 | 73 (≈ 323 µM) | 68 (≈ 301 µM) |  | Ki [3]: 266; Ki [4]: 0.4; Ki [5]: 80.9
CNC(=O)Oc1ccccc1OC(C)C [PROPOXUR] | 39 (≈ 186 µM) | > 5000 |  | 
CCCC(C)c1cc(=O)n(C(=O)N(C)CC)o1 (stereo not drawn) | 400 (≈ 1660 µM) | 614 (≈ 2560 µM) |  | 
CN(C)C(=O)Oc1cc(C2CCC2)on1 | 349 (≈ 1660 µM) | 392 (≈ 1860 µM) |  | 
CC(C)Cc1cc(OC(=O)N(C)C)no1 | 253 (≈ 1190 µM) | 151 (≈ 711 µM) |  | 
CCCC(C)c1cc(OC(=O)N(C)CC)no1 (stereo not drawn) | 410 (≈ 1710 µM) | 574 (≈ 2390 µM) |  | 
CCCC(C)c1cc(=O)n(C(=O)N2CCOCC2)o1 (stereo not drawn) |  |  | 45 | 
CCC(C)c1cc(OC(=O)N(C)C)no1 (stereo not drawn) | 41 (≈ 193 µM) | 58 (≈ 273 µM) |  | 
Cc1cc(=O)n(C(=O)N(C)C)o1 |  |  | 0 | 
CNC(=O)Oc1cccc2c1OC(C)(C)C2 [CARBOFURAN] | 16 (≈ 72.3 µM) | > 5000 |  | 
CN(C)C(=O)Oc1cc(C2CCCC2)on1 |  |  | 60 | 
CN(C)C(=O)n1oc(C2CCCC2)cc1=O | 105 (≈ 468 µM) | 118 (≈ 526 µM) |  | 
CCCC(C)c1cc(=O)n(C(=O)N(C)C)o1 (stereo not drawn) | 153 (≈ 676 µM) | 75 (≈ 331 µM) |  | 
CN(C)C(=O)n1oc(C2CC2)cc1=O | 278 (≈ 1420 µM) |  |  | mortality at 1000 µg/mL [7]: 10%; Ki [3]: 50.5; Ki [4]: 0.2; Ki [5]: 103
CN(C)C(=O)Oc1cc(C2CC2)on1 |  |  | 0 | 
CN(C)C(=O)Oc1cc(CCC2CC2)on1 | 191 (≈ 852 µM) | 198 (≈ 883 µM) |  | 

SMILES | LC50 [1] [µg/mL] | LC50 [2] [µg/mL] | mortality at 1000 µg/mL [6] [%] | further results
CCC(C)c1cc(=O)n(C(=O)N(C)C)o1 (stereo not drawn) | 63 (≈ 297 µM) | 129 (≈ 608 µM) |  | 
CCCC(C)c1cc(OC(=O)N2CCCC2)no1 (stereo not drawn) |  |  | 0 | 
CNC(=O)Oc1cccc2c1OC(C)(C)O2 [BENDIOCARB] | 16 (≈ 71.7 µM) | > 5000 |  | 
CN(C)C(=O)n1oc(CCC2CC2)cc1=O | 133 (≈ 593 µM) | 144 (≈ 642 µM) |  | 
CCCC(C)c1cc(=O)n(C(=O)N(CC)CC)o1 (stereo not drawn) |  |  | 15 | 
CC(C)c1cc(OC(=O)N(C)C)no1 | 84 (≈ 424 µM) | 116 (≈ 585 µM) |  | 
CCCCC(CC)c1cc(OC(=O)N(C)C)no1 (stereo not drawn) |  |  | 0 | 
CNC(=O)Oc1cccc(C(C)(C)C)c1 | 37 (≈ 179 µM) | > 5000 |  | 
CCC(CC)c1cc(OC(=O)N(C)C)no1 |  |  | 70 | 
CN(C)C(=O)Oc1cc(CCC2CCC2)on1 |  |  | 40 | 
CC(C)Cc1cc(=O)n(C(=O)N(C)C)o1 | 201 (≈ 947 µM) |  |  | mortality at 200 µg/mL [8]: 25%; Ki [3]: 252; Ki [4]: 0.55; Ki [5]: 30.9
CCC(C)Cc1cc(=O)n(C(=O)N(C)C)o1 (stereo not drawn) |  |  | 0 | 
CCC(C)n1cc(OC(=O)NC)cn1 (stereo not drawn) | 96 (≈ 487 µM) | 81 (≈ 411 µM) |  | 
Cc1cc(OC(=O)N(C)C)no1 |  |  | 0 | 
CCC(CC)c1cc(=O)n(C(=O)N(C)C)o1 | 38 (≈ 168 µM) | 40 (≈ 177 µM) |  | 
CCCC(C)c1cc(=O)n(C(=O)N2CCC2)o1 (stereo not drawn) |  |  | 78 | 
CC(C)c1cc(=O)n(C(=O)N(C)C)o1 | 316 (≈ 1590 µM) | 182 (≈ 918 µM) |  | 
CN(C)C(=O)Oc1cc(CC(C)(C)C)on1 |  |  | 0 | Ki [3]: 0.12; Ki [4]: 0.05; Ki [5]: 0.44
CN(C)C(=O)n1oc(CCC2CCC2)cc1=O |  |  | 30 | 
CCCC(C)c1cc(=O)n(C(=O)N2CCCC2)o1 (stereo not drawn) |  |  | 77 | 
CCCC(C)c1cc(OC(=O)N2CCOCC2)no1 (stereo not drawn) |  |  | 10 | 
CN(C)C(=O)n1oc(CC(C)(C)C)cc1=O |  |  | 80 | 
